Only some compounds are listed: those with a hit (about 5.8% of all), similar ones and a draw of the others.
Pf Dd2 growth = P. falciparum Dd2 growth inhibition | activity change, % at 10 µM | SYBR Green, 72 h; hits give low values | actives 2.3% (n = 94,000); in the data active = activity change below about -80%; inconclusive = no clear call, values can overlap the other calls
T cruzi growth-1 = blocks T. cruzi growth in NIH3T3 culture. actives 5.9% (n = 77,000). T. cruzi beta-gal in NIH3T3, GalScreen luminescence, 90 h. inhibition, % at 8.34 µM;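 active = mean inhibition above about 93%, with at least 55% of replicates each passing it, limit read from the data, passing the limit was not always enough; inconclusive = only one of those two conditions holds; inactive = neither condition holds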
KDM4C inh = blocks human GASC-1 (KDM4C) demethylase activity; actives 0.15% (n = 96,000); AID 720574; inhibition, % at 12.5 µM; GST-KDM4C 2-372, H3K9me3 peptide, LANCE TR-FRET; Q9H3R0;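 active = mean replicate inhibition above about 25%, with at least 55% of replicates also reaching it, limit read from the data, passing the limit was not always enough; inconclusive = only one of those two conditions met; inactive = neither condition met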
Target sequence (Q9H3R0 2-372 limits assumed): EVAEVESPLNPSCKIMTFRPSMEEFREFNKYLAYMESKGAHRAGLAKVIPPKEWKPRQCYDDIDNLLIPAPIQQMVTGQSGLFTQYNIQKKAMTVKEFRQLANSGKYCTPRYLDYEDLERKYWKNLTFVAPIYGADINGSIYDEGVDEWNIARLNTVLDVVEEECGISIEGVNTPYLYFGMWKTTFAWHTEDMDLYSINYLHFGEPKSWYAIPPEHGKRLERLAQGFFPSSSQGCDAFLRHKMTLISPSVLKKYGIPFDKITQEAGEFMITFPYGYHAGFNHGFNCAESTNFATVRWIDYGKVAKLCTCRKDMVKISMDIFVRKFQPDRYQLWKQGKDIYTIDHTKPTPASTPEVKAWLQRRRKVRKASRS
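Material: N-terminal GST-fused human GASC-1 (KDM4C) fragment, residues 2-372. Input: 10 nM enzyme. Incubation: enzyme reaction 30 min, then detection 60 min, both room temperature. Doses: one test concentration per compound. Read-out basis: inhibition from TR-FRET ratio decrease. Detection: LANCE TR-FRET, excitation 340 nm, emissions 618 and 671 nm.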
IDH1 mut inh = IDH1 R132H (human) inhibition. actives 0.18% (n = 70,000). AID 624101. IDH1 R132H reductase, diaphorase/resazurin fluorescence, 60 min. inhibition, % at 10 µM. O75874; in the data active = inhibition above about 34%; inconclusive = no clear call, values can overlap the other calls; inactive = below about 11%;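 note: 0% = DMSO and 100% = no enzyme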
Target sequence (O75874 whole entry R132H): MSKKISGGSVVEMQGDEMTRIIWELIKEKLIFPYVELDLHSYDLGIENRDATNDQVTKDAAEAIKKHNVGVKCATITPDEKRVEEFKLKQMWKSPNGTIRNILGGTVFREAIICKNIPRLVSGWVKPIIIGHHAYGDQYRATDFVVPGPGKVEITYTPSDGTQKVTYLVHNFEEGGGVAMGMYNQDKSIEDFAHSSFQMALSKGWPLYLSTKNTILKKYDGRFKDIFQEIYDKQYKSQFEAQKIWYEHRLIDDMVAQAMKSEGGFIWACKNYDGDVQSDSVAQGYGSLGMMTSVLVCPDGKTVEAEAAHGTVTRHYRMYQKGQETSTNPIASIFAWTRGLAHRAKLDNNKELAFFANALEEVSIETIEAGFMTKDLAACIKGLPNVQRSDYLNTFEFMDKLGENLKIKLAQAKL
T cruzi growth-2 = blocks T. cruzi growth in NIH3T3 host cells; shares compounds with T cruzi growth-1; AID 651739; inhibition, % at 8.35 µM; actives 72% (n = 5,600); T. cruzi beta-gal in NIH3T3, GalScreen luminescence, 90 h;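 active = mean replicate inhibition above about 95% and at least 55% of replicates individually reaching it, limit read from the data; inconclusive = only one of the two criteria is met; inactive = neither criterion is met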
T cruzi growth-3 = blocks T. cruzi growth in NIH3T3 host cells; actives 21% (n = 5,600); T. cruzi beta-gal in NIH3T3, GalScreen luminescence, 90 h; shares compounds with T cruzi growth-1; inhibition, % at 2.09 µM;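 active = mean inhibition above about 95%, with at least 55% of replicates also reaching it, limit read from the data; inconclusive = meets just one of the two conditions; inactive = meets neither condition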;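 note: plate controls were neutral control median for no effect and positive control median for full effect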
NIH3T3 tox = kills mouse NIH/3T3 fibroblasts | actives 14% (n = 5,600) | shares compounds with T cruzi growth-1 | NIH/3T3 viability, CellTiter-Glo ATP luminescence, 90 h | cytotoxicity (signal decrease), % at 8.35 µM;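 active = mean signal decrease across replicates above about 35% based on untreated-well scatter, with enough replicates individually passing, limit read from the data; inconclusive = no rule stated though some were filed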;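 note: 0% = median of neutral control wells and 100% = median of positive control wells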
NIH3T3 tox 2 = NIH/3T3 (mouse) viability loss; shares compounds with T cruzi growth-1; NIH/3T3 viability, CellTiter-Glo ATP luminescence, 90 h; actives 56% (n = 5,600); inhibition, % at 24.9 µM; AID 651744;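 active = mean loss of cell viability signal at or above a set limit, and enough replicates individually reaching it; inconclusive = meets only the mean limit or only the replicate share; inactive = meets neither condition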;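 note: 0% = median of neutral control wells and 100% = median of positive control wells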
Active calls of the source: *; ? = inconclusive; / = no result given.

SMILES | Pf Dd2 growth | T cruzi growth-1 | KDM4C inh | IDH1 mut inh | T cruzi growth-2 | T cruzi growth-3 | NIH3T3 tox | NIH3T3 tox 2
CN(C)CC#Cc1ccc([C@@H]2[C@H](CO)N3CCCCN(C(=O)Nc4ccccc4F)C[C@@H]23)cc1 | -40.1 | 101.5* | 3.5 | / | ? | 92.7 | -8.0 | 39.3*
Cc1cc(C)cc(NC(=O)CSc2nnc(-c3ccncc3)n2C)c1 | / | / | / | 0.3 | / | / | / | /
C[C@@H]1CN([C@@H](C)CO)C(=O)c2cccc(NC(=O)c3cnccn3)c2O[C@@H]1CN(C)Cc1ccc(C(=O)Nc2ccccc2N)cc1 | -92.1* | 105.6* | -1.4 | / | 93.0 | 83.9 | 46.8* | 91.0*
C[C@H](CO)N1C[C@H](C)[C@@H](CN(C)Cc2ccc(-c3ccccc3)cc2)Oc2ccc(NC(=O)C3CCCCC3)cc2C1=O | -3.6 | 41.5 | -0.9 | / | / | / | / | /
C[C@H]1CN([C@@H](C)CO)S(=O)(=O)c2ccc(C3=CCCCC3)cc2O[C@@H]1CN(C)C(=O)Cc1ccccc1 | -47.2 | 79.2 | -2.5 | 0.0 | / | / | / | /
CC(C)C#Cc1ccc([C@@H]2[C@H]3CN(S(=O)(=O)Cc4ccccc4)CCCCN3[C@H]2CO)cc1 | -23.7 | 101.0* | 0.1 | / | 98.3* | 88.6 | 17.9 | 106.4*
COC(=O)C[C@@H]1C[C@H]2c3cc(N(C)C)ccc3O[C@H]2[C@@H](CO)O1 | -5.9 | 49.9 | / | -1.5 | / | / | / | /
C[C@H](CO)N1C[C@H](C)[C@@H](CN(C)C(=O)C2CCCCC2)Oc2cc(C3=CCCCC3)ccc2S1(=O)=O | -25.6 | 112.5* | -1.9 | / | 110.0* | 47.7 | 4.7 | 104.9*
CN1c2ccc(-c3cccc(F)c3)cc2[C@H]2[C@H](CCN2C(=O)C2CC2)[C@@H]1CO | -7.6 | 117.0* | 9.9 | / | 101.7* | 64.3 | -3.3 | ?
CN(C)Cc1cn(CC[C@@H]2CC[C@H](NS(=O)(=O)c3ccccc3)[C@H](CO)O2)nn1 | / | / | 0.4 | 0.0 | / | / | / | /
C[C@H](CO)N1C[C@H](C)[C@@H](CN(C)Cc2ccc3c(c2)OCO3)Oc2cc(C#CCN(C)C)ccc2S1(=O)=O | -15.6 | 102.7* | -0.4 | 0.5 | 110.1* | 57.7 | ? | 104.6*
CC(C)CC#Cc1ccc2c(c1)O[C@H](CN(C)C(=O)C1CCCCC1)[C@H](C)CN([C@H](C)CO)S2(=O)=O | -66.3 | 110.7* | -0.8 | / | 98.6* | 106.4* | 63.4* | 104.3*
C[C@@H]1CN([C@@H](C)CO)C(=O)c2cc(C#CC3CCCC3)cnc2O[C@H]1CN(C)S(=O)(=O)c1cccc(F)c1 | -41.9 | 114.9* | 1.6 | -0.2 | 102.7* | 92.5 | 26.5 | 86.3*
CCC(=O)N(C)C[C@@H]1Oc2cc(-c3ccncc3)ccc2S(=O)(=O)N([C@@H](C)CO)C[C@@H]1C | 5.9 | 41.2 | 2.8 | 2.6 | / | / | / | /
CO[C@@H]1CN(C)C(=O)c2cc(NC(=O)C3CCOCC3)ccc2OC[C@H](C)N(Cc2nccs2)C[C@@H]1C | 20.3 | -58.9 | 0.4 | 0.0 | / | / | / | /
Cn1cnc(S(=O)(=O)N2CCCCN3[C@H](CO)[C@@H](c4ccc(-c5ccccc5)cc4)[C@H]3C2)c1 | 14.3 | 98.3* | -1.1 | / | 40.0 | -32.7 | -7.3 | -5.0
CS(=O)(=O)Nc1ccc2c(c1)[C@H]1C[C@H](CC(=O)NCc3ccc(Cl)cc3)O[C@H](CO)[C@H]1O2 | -50.1 | 39.7 | -2.6 | 1.2 | / | / | / | /
CO[C@H](CN(C)S(=O)(=O)c1ccc(Cl)cc1)[C@H](C)CN(Cc1ccccc1Cl)[C@H](C)CO | -56.8 | 105.6* | -2.6 | -0.6 | 111.2* | 25.8 | 33.2 | 106.6*
C[C@@H]1CN([C@H](C)CO)C(=O)c2c(c3ccccc3n2C)-c2ccccc2CO[C@@H]1CN(C)S(=O)(=O)c1cn(C)cn1 | 16.1 | 90.0 | -1.6 | / | / | / | / | /
C[C@@H]1CN([C@H](C)CO)S(=O)(=O)c2ccc(C#CCN(C)C)cc2O[C@@H]1CN(C)C(=O)CC1CC1 | 31.4 | 84.9 | 9.2 | -1.5 | / | / | / | /
COc1ccc(NC(=O)N2CCCCN3[C@H](C2)[C@@H](c2ccc(C#Cc4ccccc4)cc2)[C@@H]3CO)cc1 | -73.0 | ? | / | / | 103.9* | 119.1* | 59.8* | 104.3*
COc1cccc(S(=O)(=O)N[C@H]2CC[C@@H](CCNC(=O)Cc3ccncc3)O[C@@H]2CO)c1 | 2.0 | 14.7 | 0.0 | -0.4 | / | / | / | /
C[C@@H](O)C#Cc1ccc([C@@H]2[C@H]3CN(S(=O)(=O)Cc4ccccc4)CCCCN3[C@H]2CO)cc1 | -4.8 | 47.6 | -0.4 | / | / | / | / | /
Cn1cnc(S(=O)(=O)N2CCCCN3[C@@H](CO)[C@H](c4ccc(-c5ccccc5)cc4)[C@@H]3C2)c1 | 42.4 | 100.4* | 0.2 | / | -13.5 | 9.9 | 9.0 | 32.6*
CC(C)C(=O)Nc1ccc2c(c1)C(=O)N(C)[C@H]1CC[C@@H](CC(=O)NCc3cccc(F)c3)O[C@@H]1CO2 | 8.9 | -6.2 | 4.2 | / | / | / | / | /
SMILES | Pf Dd2 growth | T cruzi growth-1 | KDM4C inh | IDH1 mut inh | T cruzi growth-2 | T cruzi growth-3 | NIH3T3 tox | NIH3T3 tox 2
COCC#Cc1cnc2c(c1)C(=O)N([C@H](C)CO)C[C@@H](C)[C@H](CN(C)Cc1ccc(F)cc1)O2 | -4.7 | 9.9 | 1.6 | 0.0 | / | / | / | /
O=C(C[C@H]1C=C[C@H](NS(=O)(=O)c2ccc(F)cc2)[C@@H](CO)O1)NCCN1CCCCC1 | -0.5 | 3.3 | 0.6 | 0.4 | / | / | / | /
C[C@@H]1CN([C@H](C)CO)S(=O)(=O)c2ccc(C#Cc3ccccc3)cc2O[C@@H]1CN(C)C(=O)Nc1ccc2c(c1)OCO2 | -76.1 | 130.2* | 17.6 | 0.0 | 105.7* | 106.6* | 5.0 | 4.1
COc1cccc(NC(=O)C[C@@H]2CC[C@H]3[C@H](COc4ccc(NC(=O)C5CCOCC5)cc4C(=O)N3C)O2)c1 | 3.7 | 22.5 | 1.9 | / | / | / | / | /
CN(C)CC#Cc1ccc([C@H]2[C@@H](CO)N3CCCCN(C(=O)Nc4ccc(F)cc4)C[C@H]23)cc1 | -47.1 | 52.8 | 2.4 | / | / | / | / | /
COc1ccc(S(=O)(=O)Nc2ccc3c(c2)CC(=O)N([C@H](C)CO)C[C@@H](C)[C@H](CN(C)Cc2ccc(C(F)(F)F)cc2)O3)cc1 | 8.2 | ? | -0.1 | 1.7 | 101.9* | 45.2 | 5.0 | 58.8*
C[C@@H]1CCCCO[C@H](CN(C)C(=O)C2CCCCC2)[C@H](C)CN([C@H](C)CO)C(=O)c2cc(NC(=O)Nc3cccc4ccccc34)ccc2O1 | -89.5* | 116.9* | -1.4 | / | 105.1* | 112.8* | -27.9 | -17.7
CC(C)C#Cc1ccc([C@@H]2[C@@H](CO)N3CCCCN(S(=O)(=O)Cc4ccccc4)C[C@H]23)cc1 | -4.7 | 116.5* | -0.1 | / | 107.0* | 80.3 | 22.7 | 105.0*
COc1ccccc1CNC(=O)C[C@H]1C[C@@H]2c3cc(NC(=O)Nc4ccc(C(F)(F)F)cc4)ccc3O[C@@H]2[C@@H](CO)O1 | ? | 140.5* | -2.6 | 1.0 | 110.4* | 100.6* | 0.2 | 14.1
